Measurements published in ChEMBL document CHEMBL4385635, “Styryl quinazolinones and its ethynyl derivatives induce myeloid differentiation” (Bioorg Med Chem Lett, 2019).
Blank lines part the entries; values can stand above or below the compound they belong to. The source made the active and inactive calls. The rule behind the calls is not given here.

What was measured:
[1] = system: HL-60; test: Induction of differentiation of human HL60 cells assessed as morphological changes at 10 uM after 7 days; type: functional
In short: (§1)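 HL-60 cells were screened for differentiation by Wright-Giemsa morphology and NBT reduction, and apoptosis was scored alongside. Controls were 0.1% DMSO as vehicle and ATRA at 1 μM as positive. Each result was graded on a semiquantitative scale (−, ±, + to +++).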

[2] = system: HL-60; test: Induction of apoptosis in human HL60 cells at 10 uM after 7 days; type: functional
In short: (§2)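 Apoptosis in compound-treated HL-60 cells was scored semi-quantitatively (− to +++), alongside the differentiation read-outs, against a 0.1% DMSO vehicle control.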

[3] = system: HL-60; test: Induction of differentiation of human HL60 cells assessed as morphological changes at 10 uM after 7 days by Wright-Giemsa staining based assay; type: functional; in short: as §1
[4] = system: HL-60; test: Induction of differentiation of human HL60 cells assessed as morphological changes at 10 uM after 7 days by NBT reduction assay; type: functional; in short: as §1
[5] = target: Tubulin (Bos taurus, UniProt Q6B856+Q862L2+Q862F3); test: Inhibition of bovine brain tubulin polymerization
[6] = system: HL-60; test: Induction of differentiation of human HL60 cells assessed as morphological changes at 3 uM after 7 days; type: functional, cell-based
In short: (§3)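 HL-60 cells were treated with compound, with 0.1% DMSO as vehicle control. Differentiation was judged by Wright-Giemsa morphology and NBT reduction, each scored semi-quantitatively from − through ± to +++.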

[7] = system: HL-60; test: Induction of differentiation of human HL60 cells assessed as increase in CEBPA mRNA expression at by QT-PCR analysis; type: functional, cell-based
In short: (§4)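 HL-60 cells were treated and CEBPA and CEBPE mRNA levels were measured by quantitative RT-PCR. Results are expressed as fold increase relative to DMSO-treated cells.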

[8] = system: HL-60; test: Induction of differentiation of human HL60 cells assessed as increase in CD11b positive cells after 7 days by flow cytometric analysis relative to control; type: functional, cell-based
In short: (§5)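 HL-60 cells were exposed to compound for 7 days, then stained with APC-conjugated anti-human/mouse CD11b antibody, with rat IgG2b as isotype control. CD11b-positive cells were measured by flow cytometry and reported as percent increase relative to the DMSO vehicle.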

[9] = system: HL-60; test: Cytotoxicity against human HL60 cells assessed as reduction in cell viability at >3 uM; type: functional, cell-based
[10] = system: HL-60; test: Cytotoxicity against human HL60 cells assessed as reduction in cell viability at 3 uM; type: functional, cell-based
[11] = system: HL-60; test: Cytotoxicity against human HL60 cells assessed as reduction in cell viability at 1 uM; type: functional, cell-based
[12] = system: HL-60; test: Induction of differentiation of human HL60 cells assessed as morphological changes at 1 uM after 7 days; type: functional, cell-based; in short: as §3
[13] = system: HL-60; test: Induction of differentiation of human HL60 cells assessed as increase in CEBPE mRNA expression at 10 uM by QT-PCR analysis; type: functional; in short: as §4
[14] = system: HL-60; test: Induction of differentiation of human HL60 cells assessed as increase in CEBPA mRNA expression at 10 uM by QT-PCR analysis; type: functional; in short: as §4
[15] = system: HL-60; test: Induction of differentiation of human HL60 cells assessed as increase in CD11b positive cells at 10 uM after 7 days by flow cytometric analysis (reference value: 3.94%); type: functional
[16] = system: L1210; test: Cytotoxicity against mouse L1210 cells assessed as reduction in cell viability after 48 hrs by trypan blue staining-based hemocytometric analysis; type: functional; settings: L1210, 48 h
[17] = system: HL-60; test: Induction of differentiation of human HL60 cells assessed as morphological changes at 1 uM after 7 days by Wright-Giemsa staining based assay; type: functional
In short: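 Compound-treated HL-60 cells were stained with Wright-Giemsa and examined for granulocytic morphology. Scoring was semi-quantitative (− to +++) against a 0.1% DMSO vehicle control.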

[18] = system: HL-60; test: Induction of apoptosis in human HL60 cells at 1 uM after 7 days; type: functional; in short: as §2
[19] = system: HL-60; test: Induction of differentiation of human HL60 cells assessed as morphological changes at 1 uM after 7 days by NBT reduction assay; type: functional
In short: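 In compound-treated HL-60 cells, differentiation was read as NBT reduction. Scoring was semi-quantitative (−, ±, + to +++) against a 0.1% DMSO vehicle control.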

[20] = system: HL-60; test: Induction of differentiation of human HL60 cells assessed as increase in CEBPA mRNA expression at 1 uM by QT-PCR analysis; type: functional
In short: (§6)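 HL-60 cells were treated with compound over a time course. CEBPA or CEBPE mRNA levels were measured and expressed as fold increase relative to the DMSO vehicle.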

[21] = system: HL-60; test: Induction of differentiation of human HL60 cells assessed as increase in CD11b positive cells at 1 uM after 7 days by flow cytometric analysis (reference value: 3.94%); type: functional; in short: as §5
[22] = system: HL-60; test: Induction of differentiation of human HL60 cells assessed as increase in CEBPE mRNA expression at by QT-PCR analysis; type: functional, cell-based; in short: as §6
[23] = system: HL-60; test: Induction of differentiation of human HL60 cells assessed as increase in CEBPE mRNA expression at 3 uM by QT-PCR analysis; type: functional; in short: as §4
[24] = system: HL-60; test: Induction of differentiation of human HL60 cells assessed as increase in CEBPA mRNA expression at 3 uM by QT-PCR analysis; type: functional; in short: as §4
[25] = system: HL-60; test: Induction of differentiation of human HL60 cells assessed as increase in CD11b positive cells at 5 uM after 7 days by flow cytometric analysis (reference value: 3.94%); type: functional
[26] = system: HL-60; test: Induction of apoptosis in human HL60 cells at 3 uM after 7 days; type: functional; in short: as §1
[27] = system: HL-60; test: Induction of differentiation of human HL60 cells assessed as morphological changes at 3 uM after 7 days by Wright-Giemsa staining based assay; type: functional; in short: as §1
[28] = system: HL-60; test: Induction of differentiation of human HL60 cells assessed as morphological changes at 3 uM after 7 days by NBT reduction assay; type: functional; in short: as §1
[29] = system: HL-60; test: Induction of differentiation of human HL60 cells assessed as increase in CD11b positive cells at 3 uM after 7 days by flow cytometric analysis (reference value: 3.94%); type: functional
[30] = system: HL-60; test: Induction of differentiation of human HL60 cells assessed as increase in CD11b positive cells at 7 uM after 7 days by flow cytometric analysis (reference value: 3.94%); type: functional
[31] = system: HL-60; test: Induction of differentiation of human HL60 cells assessed as increase in CEBPE mRNA expression at 7 uM by QT-PCR analysis; type: functional; in short: as §4
[32] = system: HL-60; test: Induction of differentiation of human HL60 cells assessed as increase in CEBPA mRNA expression at 7 uM by QT-PCR analysis; type: functional; in short: as §4

SMILES: C#Cc1ccc(-n2c(/C=C/c3ccc(O)cc3)nc3ccccc3c2=O)cc1
Activity [1]: 5 - 30%
Activity [2]: 5 - 30%
Activity [3]: 5 - 30%
Activity [4]: 5 - 30%

IC50 [5]: 2.5 µM
SMILES: Oc1nc(/C=C/c2ccccc2)nc2ccc(Cl)cc12

SMILES: O=c1[nH]c(/C=C/c2ccc([N+](=O)[O-])o2)nc2ccsc12
Activity [6]: inactive
Activity [7]: Active
Activity [8]: inactive
Activity [9]: Active
Activity [10]: Active
Activity [2]: 5 - 30%
Activity [4]: 5 - 30%

SMILES: O=c1c2sccc2nc(/C=C/c2ccc([N+](=O)[O-])o2)n1-c1ccccc1Cl
Activity [7]: Active
Activity [8]: inactive
Activity [9]: Active
Activity [11]: Active
Activity [12]: inactive
Activity [2]: 5 - 30%
Activity [4]: 5 - 30%

SMILES: COc1ccccc1-n1c(/C=C/c2ccc(O)c(O)c2)nc2ccccc2c1=O
fold change (FC) [13]: 2.1
Activity ([7]; TDE = time-dependent effect): Tde
fold change (FC) [14]: 1.5
Activity [15]: 25.9 - 51.2%
Activity [2]: 5 - 30%
Activity [3]: 5 - 30%
Activity [4]: 5 - 30%

SMILES: COc1cc(/C=C/c2nc3ccccc3c(=O)n2-c2c(Cl)cccc2Cl)ccc1O
Activity [2]: 5 - 30%

SMILES: Cc1cc(-n2c(/C=C/c3ccccc3)nc3ccc(Cl)cc3c2=O)n(-c2ccccc2)n1
IC50 [16]: 15 µM

SMILES: O=c1c2ccccc2nc(/C=C/c2ccc([N+](=O)[O-])o2)n1-c1ccccc1F
fold change (FC) [13]: 6
Activity ([7]; TDE = time-dependent effect): Tde
fold change (FC) [14]: 1.8
Activity [15]: 59%
Activity [2]: >60%
Activity [3]: 30 - 60%
Activity [4]: 30 - 60%

SMILES: Cc1ccc(-n2c(/C=C/c3ccc([N+](=O)[O-])o3)nc3ccsc3c2=O)cc1
Activity [9]: Active
Activity [2]: 5 - 30%

SMILES: CC1=C(/C=C/C(C)=C/C=C/C(C)=C/C(=O)O)C(C)(C)CCC1 [TRETINOIN]
Activity [17]: >60%
Activity [18]: >60%
Activity [19]: >60%
Activity ([7]; TDE = time-dependent effect): Tde
fold change (FC) [20]: 3
Activity [21]: 96.4%

SMILES: O=c1c2sccc2nc(/C=C/c2ccc([N+](=O)[O-])o2)n1-c1ccc(Cl)cc1
Activity [6]: inactive
Activity [9]: Active
Activity [10]: Active
Activity [2]: 5 - 30%

SMILES: O=c1c2sccc2nc(/C=C/c2ccc([N+](=O)[O-])o2)n1-c1cccc(Cl)c1
Activity [6]: inactive
Activity [9]: Active
Activity [10]: Active
Activity [2]: 5 - 30%

SMILES: O=C(O)c1cccc(-n2c(/C=C/c3ccc([N+](=O)[O-])o3)nc3ccccc3c2=O)c1
Activity [3]: 5 - 30%
Activity [4]: 5 - 30%

SMILES: Cc1cc(C#Cc2ccc(C(C)(C)C)cc2)ccc1-n1c(/C=C/c2ccc([N+](=O)[O-])o2)nc2ccccc2c1=O
Activity [22]: inactive
Activity [7]: inactive
Activity [8]: inactive
Activity [1]: 5 - 30%
Activity [2]: 5 - 30%
Activity [3]: 5 - 30%
Activity [4]: 5 - 30%

SMILES: O=c1c2cc(F)ccc2nc(/C=C/c2ccc([N+](=O)[O-])o2)n1-c1ccccc1
fold change (FC) [23]: 10.3
Activity ([7]; TDE = time-dependent effect): Tde
fold change (FC) [24]: 2.5
Activity [25]: 68.6%
Activity [26]: 30 - 60%
Activity [27]: 30 - 60%
Activity [28]: 30 - 60%
Activity [29]: 42.2%

SMILES: COc1ccccc1-n1c(/C=C/c2ccc([N+](=O)[O-])o2)nc2ccc(F)cc2c1=O
Activity [30]: 89%
fold change (FC) [31]: 2.6
Activity ([7]; TDE = time-dependent effect): Tde
fold change (FC) [32]: 1.6
Activity [15]: 94.2%
Activity [26]: 30 - 60%
Activity [2]: >60%
Activity [27]: 5 - 30%
Activity [3]: 30 - 60%
Activity [28]: 5 - 30%
Activity [4]: 30 - 60%
